Assay results collected from several papers.
Protocols differ between the studies behind these lines.
Target: Proto-oncogene tyrosine-protein kinase ROS (ROS1, Homo sapiens, UniProt P08922)

O=c1[nH]c2ccccc2n1C1CCN(Cc2ccc(-c3[nH]c4cc5ncnc5cc4nc3-c3ccccc3)cc2)CC1  remaining signal (cell-free assay; 0.5 µM): 101%
N#CC1(c2ccccn2)CCN(Cc2cc(C(=O)O)c(=O)n3ccccc23)CC1  remaining binding (cell-free assay, competition with immobilised ligand; 1 µM): 90%
COc1ncccc1-c1cnn2ccc(N3CCN(C(=O)OC(C)C)CC3)nc12  remaining binding (binding, competition with immobilised ligand; 1 µM): 100%
Cn1cncc1[C@](O)(COc1ccc(C#N)cc1-c1ccc(OC(F)(F)F)cc1)c1ccc(C#N)cc1  remaining binding (cell-free assay, competition with immobilised ligand; 1 µM): 89%
Cc1nn(C)cc1-c1nc2c(N3CCN(Cc4ccc(Cl)cc4)CC3)c(Cl)cnc2[nH]1  remaining binding (binding, competition with immobilised ligand; 1 µM): 100%
Cn1cc(-c2cc(F)cc(N3CCn4c(cc5c4CCCC5)C3=O)c2CO)cc(Nc2ccc(N3CCN(C4COC4)CC3)cn2)c1=O  inhibition (enzyme activity, inhibitor; 0.1 µM): 10%
Nc1ncc(-c2nc(N3CCOCC3)nc(N3CCOCC3)n2)c(C(F)F)n1  remaining binding (binding, competition with immobilised ligand; 10 µM): 54%
C#Cc1n[nH]c2c(-c3cn([C@@H](C)c4ccccn4)c(=O)[nH]c3=O)cc(F)cc12  inhibition (enzyme activity, inhibitor; 0.1 µM): 5.1%
